From ChEMBL document CHEMBL1151869, “Discovery of novel 3,6-disubstituted 2-pyridinecarboxamide derivatives as GK activators” (Bioorg Med Chem Lett, 2009)
The source made the active and inactive calls. No cut-off for these calls is given here.

Tests used:
[1] = molecular target: T1, Hexokinase-4 (Homo sapiens, UniProt P35557); test: Activation of glucokinase
T1 sequence (P35557 whole entry): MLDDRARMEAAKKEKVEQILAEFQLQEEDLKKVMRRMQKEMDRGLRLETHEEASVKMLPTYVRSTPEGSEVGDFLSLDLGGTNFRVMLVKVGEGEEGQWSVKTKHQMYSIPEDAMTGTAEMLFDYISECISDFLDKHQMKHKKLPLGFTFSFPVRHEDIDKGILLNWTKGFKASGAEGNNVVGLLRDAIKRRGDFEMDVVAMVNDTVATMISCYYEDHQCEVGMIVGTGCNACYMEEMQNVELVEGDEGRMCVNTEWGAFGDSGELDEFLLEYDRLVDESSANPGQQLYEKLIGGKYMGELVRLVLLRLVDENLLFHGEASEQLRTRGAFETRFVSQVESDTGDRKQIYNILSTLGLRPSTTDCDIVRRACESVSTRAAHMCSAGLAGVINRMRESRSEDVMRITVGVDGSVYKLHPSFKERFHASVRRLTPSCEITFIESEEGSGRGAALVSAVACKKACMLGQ

[2] = Hepatic availability in rat hepatocytes; type: ADME, cell-based, Hepatocyte
[3] = AUC (0 to infinity) in rat at 1 mg/kg, iv; type: ADME, organism-based; design: dose 1 mg/kg, route intravenous, time infinity; conditions: plasma
[4] = Half life in rat at 1 mg/kg, iv; type: ADME, organism-based; design: dose 1 mg/kg, route intravenous; conditions: in vivo
[5] = Plasma clearance in rat at 1 mg/kg, iv; type: ADME, organism-based; design: dose 1 mg/kg, route intravenous
[6] = Volume of distribution at steady state in rat at 1 mg/kg, iv; type: ADME, organism-based; design: dose 1 mg/kg, route intravenous; conditions: in vivo, read-out: Vdss
[7] = AUC (0 to infinity) in rat at 3 mg/kg, po; type: ADME, organism-based; design: dose 3 mg/kg, route oral, time infinity; conditions: plasma
[8] = Oral bioavailability in rat at 3 mg/kg, po; type: ADME, organism-based; conditions: in vivo
[9] = system: Rattus norvegicus; test: Reduction in glucose AUC in overnight fasted Wistar rat at 30 mg/kg, po treated after 30 mins of glucose challenge measured after 3.5 hrs by oral glucose tolerance test; type: functional, organism-based; design: dose 30 mg/kg
Procedure, shortened: (§1)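 Nine-week-old male Wistar rats, fasted overnight, given oral dose (30 mpk) or vehicle (0.5% methylcellulose), then an oral glucose challenge (2 g/kg) 30 min later. Blood glucose read just before the challenge and at 30, 60, 90, 120, 150 and 210 min after; AUC taken from the glucose time course.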

[10] = system: Rattus norvegicus; test: Reduction in plasma glucose level in overnight fasted Wistar rat at 30 mg/kg, po treated after 30 mins of glucose challenge measured after 1 to 3 hrs by oral glucose tolerance test; type: functional, organism-based; design: dose 30 mg/kg; procedure, shortened: as §1

Compound | EC50 [1] | Fh [2] | further results
O=C(Nc1nccs1)c1nc(Sc2nnc[nH]2)ccc1Sc1ccc(C(F)(F)F)cc1 | 160 nM | – | –
O=C(Nc1nccs1)c1nc(Sc2nnc[nH]2)ccc1Sc1ccccc1F | 57 nM | 71% | –
Cc1csc(NC(=O)c2cc(Sc3nncn3C)ccc2Sc2ccc(F)cc2)n1 | 970 nM | – | –
COc1ccc(Sc2ccc(Sc3nnc[nH]3)nc2C(=O)Nc2nccs2)cc1 | 120 nM | 35% | –
Cn1cnnc1Sc1ccc(Sc2ccc(F)cc2)c(C(=O)Nc2nccs2)n1 | 120 nM | – | –
COc1cccc(Sc2ccc(Sc3nnc[nH]3)nc2C(=O)Nc2nccs2)c1 | 160 nM | – | –
Cc1cccc(Sc2ccc(Sc3nnc[nH]3)nc2C(=O)Nc2nccs2)c1 | 100 nM | 69% | –
Cc1csc(NC(=O)c2nc(Sc3nncn3C)ccc2Sc2ccc(F)cc2)n1 | 250 nM | – | –
O=C(Nc1nccs1)c1nc(Sc2nnc[nH]2)ccc1Sc1ccc(F)cc1 | – | 100% | AUC(0-inf) [3]: 4.9 µM·h; half-life [4]: 4 h; clearance [5]: 8.8 mL/min/kg; Vd [6]: 0.5 L/kg; AUC(0-inf) [7]: 3.3 µM·h; bioavailability [8]: 23%; Activity [9]: Active; Activity [10]: Active
O=C(Nc1nccs1)c1nc(Sc2nnc[nH]2)ccc1Sc1ccccc1 | 38 nM | 77% | –
O=C(Nc1nccs1)c1nc(Sc2nnc[nH]2)ccc1Sc1cccc(F)c1 | 40 nM | 89% | –
